Compound activity as filed in PubChem.
An excerpt weighted towards active compounds, which were near 2.2% of everything screened.
Neddyl block – blocks human cullin neddylation; P61081+Q13564; TR-FRET cullin neddylation, biochemical; inhibition, % at 25 µM; 360,000 tested, 0.58% active; in the data active = inhibition above about 36%
HKDC1 inhibitor – HKDC1 (human) hexokinase inhibition. Q2TB90. recombinant HKDC1, G6PDH/diaphorase resazurin coupled fluorescence. inhibition, % at 20 µM. 340,000 tested, 0.16% active;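 active = inhibition above about 35% when tested at 20 µM, limit read from the data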;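 also: plate controls were DMSO wells with enzyme for no effect and DMSO wells lacking enzyme for full effect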
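Test system: HK5 enzyme. Quantity: 5 µg/mL HK5 final. Reagent: glucose and ATP substrates. Schedule: 90 min reaction incubation at room temperature, dark. Technique: resazurin-to-resorufin fluorescence via G6PDH and diaphorase coupling, 525/613 nm. Control set: DMSO wells with and without enzyme mix.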
PfG6PD inh – PfG6PD (Plasmodium falciparum) enzyme inhibition; PfGluPho enzyme, NADPH resazurin-diaphorase fluorescence; inhibition, % at 20 µM; 350,000 tested, 0.78% active;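 active = inhibition reaching at least a set limit at 20 µM in the primary screen, cut at about 59% in these data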;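 also: 0% = DMSO wells with substrate and 100% = DMSO wells lacking glucose-6-phosphate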
M18AAP inhibitor – blocks P. falciparum M18 aspartyl aminopeptidase; recombinant PfM18AAP, H-Glu-NHMec fluorogenic cleavage; 290,000 tested, 1.2% active; inhibition, % at 7.35 µM; AID 1822;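 active = inhibition above the campaign mean inhibition over all tested compounds plus 3 SD, cut at about 28% in these data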;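 also: 0% = plate median of test compound wells and 100% = 2 mM ZnCl2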
* hit, by the source's call; . = no result shown.

SMILES	Neddyl block	HKDC1 inhibitor	PfG6PD inh	M18AAP inhibitor
O=C1Nc2ccc(Br)cc2C1Cc1ccccc1F (stereo unspecified)	-5.2	5.8	88.5*	5.9
COC(=O)c1c(C(=O)OC)c2c(-c3ccccc3)cc3cccc1n32	-5.8	.	-7.1	.
CCN1c2ccccc2N(C)C1(C)c1ccccc1 (stereo unspecified)	6.3	24.4	67.5*	-1.9
O=C(NC(=S)N1CCN(c2ccc(F)cc2)CC1)c1cccs1	-8.5	0.6	-4.2	4.7
Cc1ccc(N2CCN(C(=O)C(=O)c3ccc(F)c(F)c3)CC2)cc1	6.5	.	.	.
c1ccc(-c2nnc(-c3ccco3)o2)cc1	42.1*	-2.1	9.4	8.6
COc1ccc(C(=O)NCC(=O)NCc2ccncc2)cc1	-0.1	-11.6	7.3	.
COc1ccc(-c2n[nH]c(=S)n2-c2ccc3c(c2)OCCO3)cc1	-39.8	-8.1	53.4	30.3*
Cc1sc2ccc3sccc3c2[n+]1C	26.8	-8.6	51.7	29.8*
COc1ccc2[nH]c(=O)c(CN(C3CCCCC3)C(c3nnnn3Cc3ccco3)C(C)C)cc2c1 (stereo unspecified)	9.4	36.9*	87.5*	8.9
CC(=O)N1CCSc2ccc(S(=O)(=O)Nc3cccc(C)c3)cc21	-1.0	-2.9	10.8	4.1
O=S(=O)(c1ccc(S(=O)(=O)N2CCN(C3CCCCC3)CC2)cc1)N1CCCCCC1	1.9	-6.8	-5.9	.
Cc1ccc2cc(C)c(Sc3nnnn3-c3ccccc3)nc2c1	-16.1	-6.7	9.4	-7.0
O=C(Nc1ccc2nc(-c3ccccc3)[nH]c2c1)c1ccco1	.	3.1	69.5*	-0.9
CO[C@H]1C=CO[C@@]2(C)Oc3c(C)c(O)c4c(O)c(c5c(nc6cc(C)ccn65)c4c3C2=O)NC(=O)C(C)=CC=C[C@H](C)[C@H](O)[C@@H](C)[C@@H](O)[C@@H](C)[C@H](OC(C)=O)[C@@H]1C	.	.	.	47.6*
CN(C)/C=C(\C#N)C(=O)N/N=C(\CC(=O)C(F)(F)F)c1ccco1	-0.1	11.4	-3.2	30.4*
O=C(Oc1ccc(C(=S)N2CCOCC2)cc1)c1ccccc1F	9.8	0.6	7.4	29.3*
O=S(=O)(c1ccc(NC(=S)N2CCOCC2)cc1)N1CCCCC1	0.8	.	-3.4	.
CCOC(=O)[C@H]1[C@H]2COc3ccc(OC)cc3[C@H]2N2C(=O)CNC(=O)[C@@]12C	-0.4	1.9	-12.7	.
Cc1ccc(/C=N/NC(=S)NCCc2ccccc2)s1	42.0*	-13.9	-12.6	-0.4
O=C(CCC(=O)Nc1nnc(C2CCCCC2)s1)Nc1ccc(F)cc1	0.4	-1.0	0.3	29.2*
COc1ccc(NC(C)C(=O)N/N=C/c2ccccc2OCc2cccc(Br)c2)cc1 (stereo unspecified)	-3.4	3.2	39.0	3.4
O=C(Nc1c(Cl)ccc2nsnc12)c1ccc([N+](=O)[O-])o1	-29.8	9.6	6.3	3.0
CCOC(=O)CC1C(=O)NCCN1c1nc2ccc(C)cn2c(=O)c1/C=C1\SC(=S)N(CC(C)C)C1=O (stereo unspecified)	-22.9	-6.0	12.8	0.6
CC(=NNC(=O)c1ccncc1)c1ccccc1O	15.8	-1.0	-40.3	.
SMILES	Neddyl block	HKDC1 inhibitor	PfG6PD inh	M18AAP inhibitor
Cc1ccc(NC(=O)CN(C)C(=O)c2ccc3[nH]c4c(c3c2)CC(C)CC4)cc1 (stereo unspecified)	-1.3	-1.4	17.5	.
Cc1ccc(C)c(C(=O)NCCN(C)C)c1	4.7	4.5	1.0	-6.0
COCCCNC(=S)N/N=C/c1cccc(OC)c1O	37.9*	-22.5	-18.3	18.5
COc1ccccc1CC(=O)Nc1ccc(O)cc1C(=O)O	40.1*	-3.5	-1.7	4.1
COc1ccc(C(=O)OCC(=O)c2ccc[nH]2)cc1	-0.5	-5.6	0.6	.
CSCC[C@H](NC(=O)OC(C)(C)C)C(=O)N1CCC(C(=O)NCC(=O)Nc2ccc(C)cc2)CC1	4.2	-2.4	-3.6	1.0
O=c1[nH]c2cccc(Cl)c2c2ccccc12	-1.6	.	11.9	.
Oc1cccc(/C=N/NC(=S)Nc2cccnc2)c1O	5.5	-0.8	18.7	16.1
COc1cc(Cl)c(C)cc1NC(=O)COC(=O)C1=COCCO1	-1.1	-3.1	5.4	.
Cc1ccc(NC(=O)C2CCC(CNC(=O)[C@@H]3Cc4ccccc4CN3)CC2)c(C)c1 (stereo partly specified)	-1.1	-4.0	-26.8	1.4
Cc1cc(CNCCN(C)C)c(C)n1-c1cc(S(=O)(=O)N2CCOCC2)ccc1N1CCCC1	10.5	-7.2	0.5	.
Cc1ccc(CNc2ccc3c(c2)OCO3)cc1	23.6	5.7	40.0	7.4
COc1cccc(/C=C/C(=O)OCC(=O)N2c3ccccc3CC2C)c1OC (stereo unspecified)	46.4*	-4.8	13.9	.
CCOC(=O)N1CCN(C(=O)C2CCN(C(=O)c3ccccc3C)CC2)CC1	-34.2	-0.4	117.3*	.
Cc1cc[n+](-c2[nH]c(=O)sc2/C=N/NC([S-])=Nc2ccccc2)cc1	-61.2	1.8	29.1	31.1*
O=c1cc(N=Nc2ccc(Cl)cc2)[nH]c(=O)[nH]1	-0.4	17.7	7.5	69.7*
COc1ccc(Cl)cc1NC(=O)CN(C)C(=O)c1sccc1-c1ccccc1	-9.9	7.2	3.7	.
Cc1ccc(-c2nc3ccccc3nc2NN)cc1	24.9	2.1	0.7	30.7*
CC(C)CNC(=S)NNC(=O)CC(C)O (stereo unspecified)	3.5	-1.4	-3.7	35.0*
N#Cc1c(SCC(=O)Nc2nccs2)sc2c(O)cc(=O)[nH]c12	-20.9	6.1	43.4	29.3*
CCN1CCN(c2ccc(S(=O)(=O)N3CCOCC3)cc2NC(=O)CCC(C)C)CC1	16.0	-5.1	-11.3	.
COc1ccc2[nH]c(=O)c(CN(Cc3nnnn3Cc3ccco3)C3CCCCC3)cc2c1	22.6	2.9	35.0	-43.5
CCCCn1c(-c2cccnc2)n[nH]c1=S	-5.9	-3.6	18.2	30.5*
Cc1cc2[nH]c(=S)[nH]c2cc1C	-2.6	-8.3	33.7	1.8
CCCc1cc(=O)n2c(nc3ccccc32)[nH]1	49.4*	-3.9	-1.9	-0.8
SMILES	Neddyl block	HKDC1 inhibitor	PfG6PD inh	M18AAP inhibitor
O=C(N/N=C/c1cc(Br)c(O)c(Br)c1)c1cc2c(ccc3ccccc32)o1	51.3*	13.7	-16.9	-8.9
CCN1/C(=C/c2ccc3cc(C)ccc3[n+]2C)Sc2ccc3sccc3c21	-46.0	11.3	64.7*	19.0
COc1cccc(C(C[N+](=O)[O-])c2c(C)[nH]n(-c3ccccc3)c2=O)c1 (stereo unspecified)	0.8	0.3	-11.4	39.2*
O=C(NNS(=O)(=O)c1ccc([N+](=O)[O-])cc1)C(=O)Nc1cccc(C(=O)O)c1	-28.8	3.1	24.9	31.0*
c1ccc(-c2cc3ccccc3[nH]2)cc1	35.7	-2.2	21.8	15.2
COc1cc(N)c(Cl)cc1C(=O)OCC(=O)Nc1cccnc1Cl	15.3	-5.1	4.7	.
COc1ccc2ccc3c(c2c1)N=CC1(O3)N(C)c2ccccc2C1(C)C (stereo unspecified)	42.6*	16.5	18.9	5.9
